Measured values: ChEMBL document CHEMBL1765074, “Synthesis, evaluation and structural studies of antiproliferative tubulin-targeting azetidin-2-ones” (Bioorg Med Chem, 2011)

Tests used:
MCF7 [1] = assay: Antiproliferative activity against human MCF7 cells by MTT assay; format: functional, cell-based
How it was run: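 MCF-7 cells grown in Eagle's MEM with 10% FBS, 2 mM L-glutamine, penicillin/streptomycin and 1% non-essential amino acids. Seeded at 2.5×10^4 cells/mL, left 24 h at 37°C, then treated 72 h across 1 nM–100 μM from ethanol stocks (vehicle 1% v/v). MTT at 1 mg/mL final for 2 h in darkness, DMSO solubilisation, absorbance read. IC50 is the mean of at least three experiments in triplicate.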

K562 = assay: Antiproliferative activity against human K562 cells; format: functional; details: read-out: LC50 (the source's name)
SF-268 = assay: Antiproliferative activity against human SF268 cells; format: functional; details: read-out: LC50 (the source's name)
HOP-62 = assay: Antiproliferative activity against human HOP62 cells; format: functional; details: read-out: LC50 (the source's name)
UO-31 = assay: Antiproliferative activity against human UO31 cells; format: functional; details: read-out: LC50 (the source's name)
SW-620 = assay: Antiproliferative activity against human SW620 cells; format: functional; details: read-out: LC50 (the source's name)
ACHN = assay: Antiproliferative activity against human ACHN cells; format: functional; details: read-out: LC50 (the source's name)
IGROV-1 = assay: Antiproliferative activity against human IGROV1 cells; format: functional; details: read-out: LC50 (the source's name)
[2] = Antiproliferative activity against human […] cells; format: functional; details: read-out: LC50 (the source's name)
OVCAR-8 = assay: Antiproliferative activity against human OVCAR8 cells; format: functional; details: read-out: LC50 (the source's name)
NCI-H522 = assay: Antiproliferative activity against human NCI-H522 cells; format: functional; details: read-out: LC50 (the source's name)
A498 = assay: Antiproliferative activity against human A498 cells; format: functional; details: read-out: LC50 (the source's name)
HL-60(TB) = assay: Antiproliferative activity against human HL-60(TB) cells; format: functional; details: read-out: LC50 (the source's name)
BT-549 = assay: Antiproliferative activity against human BT549 cells; format: functional; details: read-out: LC50 (the source's name)
CAKI-1 = assay: Antiproliferative activity against human Caki1 cells; format: functional; details: read-out: LC50 (the source's name)
MDA-MB-435 = assay: Antiproliferative activity against human MDA-MB-435 cells; format: functional; details: read-out: LC50 (the source's name)
RPMI-8226 = assay: Antiproliferative activity against human RPMI8226 cells; format: functional; details: read-out: LC50 (the source's name)
TK-10 = assay: Antiproliferative activity against human TK10 cells; format: functional; details: read-out: LC50 (the source's name)
KM12 = assay: Antiproliferative activity against human KM12 cells; format: functional; details: read-out: LC50 (the source's name)
MDA-MB-231 [3] = assay: Antiproliferative activity against human MDA-MB-231 cells; format: functional; details: read-out: LC50 (the source's name)
HCT-15 = assay: Antiproliferative activity against human HCT15 cells; format: functional; details: read-out: LC50 (the source's name)
Malme-3M = assay: Antiproliferative activity against human MALME-3M cells; format: functional; details: read-out: LC50 (the source's name)
SF-539 = assay: Antiproliferative activity against human SF539 cells; format: functional; details: read-out: LC50 (the source's name)
COLO 205 = assay: Antiproliferative activity against human COLO205 cells; format: functional; details: read-out: LC50 (the source's name)
HCC 2998 = assay: Antiproliferative activity against human HCC2998 cells; format: functional; details: read-out: LC50 (the source's name)
NCI-H226 = assay: Antiproliferative activity against human NCI-H226 cells; format: functional; details: read-out: LC50 (the source's name)
SN12C = assay: Antiproliferative activity against human SN12C cells; format: functional; details: read-out: LC50 (the source's name)
CCRF-CEM = assay: Antiproliferative activity against human CCRF-CEM cells; format: functional; details: read-out: LC50 (the source's name)
OVCAR-4 = assay: Antiproliferative activity against human OVCAR4 cells; format: functional; details: read-out: LC50 (the source's name)
SK-OV-3 = assay: Antiproliferative activity against human SKOV3 cells; format: functional; details: read-out: LC50 (the source's name)
T47D = assay: Antiproliferative activity against human T47D cells; format: functional; details: read-out: LC50 (the source's name)
OVCAR-5 = assay: Antiproliferative activity against human OVCAR5 cells; format: functional; details: read-out: LC50 (the source's name)
UACC-62 = assay: Antiproliferative activity against human UACC62 cells; format: functional; details: read-out: LC50 (the source's name)
NCI/ADR-RES = assay: Antiproliferative activity against human NCI/ADR-RES cells; format: functional; details: read-out: LC50 (the source's name)
HCT-116 = assay: Antiproliferative activity against human HCT116 cells; format: functional; details: read-out: LC50 (the source's name)
U-251 = assay: Antiproliferative activity against human U251 cells; format: functional; details: read-out: LC50 (the source's name)
M14 = assay: Antiproliferative activity against human M14 cells; format: functional; details: read-out: LC50 (the source's name)
SNB-19 = assay: Antiproliferative activity against human SNB19 cells; format: functional; details: read-out: LC50 (the source's name)
HOP-92 = assay: Antiproliferative activity against human HOP92 cells; format: functional; details: read-out: LC50 (the source's name)
UACC-257 = assay: Antiproliferative activity against human UACC257 cells; format: functional; details: read-out: LC50 (the source's name)
RXF 393 = assay: Antiproliferative activity against human RXF393 cells; format: functional; details: read-out: LC50 (the source's name)
NCI-H460 = assay: Antiproliferative activity against human NCI-H460 cells; format: functional; details: read-out: LC50 (the source's name)
MCF7 [4] = assay: Antiproliferative activity against human MCF7 cells; format: functional; details: read-out: LC50 (the source's name)
DU-145 = assay: Antiproliferative activity against human DU145 cells; format: functional; details: read-out: LC50 (the source's name)
MDA-MB-231 [5] = assay: Antiproliferative activity against human MDA-MB-231 cells by MTT assay; format: functional, cell-based
How it was run: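 MDA-MB-231 cells in DMEM with 10% FBS, 2 mM L-glutamine and penicillin/streptomycin were seeded at 2.5×10^4 cells/mL and held 24 h at 37°C. They then got ethanol-stock compound over 1 nM–100 μM (vehicle 1% v/v ethanol) for 72 h. MTT at 1 mg/mL final was added for 2 h in the dark, then DMSO for 20 min before absorbance. Untreated = 100% viability. IC50 is the mean ± S.E.M. of ≥3 triplicate experiments.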

SK-MEL-28 = assay: Antiproliferative activity against human SK-MEL-28 cells; format: functional; details: read-out: LC50 (the source's name)
NCI-H23 = assay: Antiproliferative activity against human NCI-H23 cells; format: functional; details: read-out: LC50 (the source's name)
A549 = assay: Antiproliferative activity against human A549 cells; format: functional; details: read-out: LC50 (the source's name)
SF-295 = assay: Antiproliferative activity against human SF295 cells; format: functional; details: read-out: LC50 (the source's name)
SK-MEL-2 = assay: Antiproliferative activity against human SK-MEL-2 cells; format: functional; details: read-out: LC50 (the source's name)
786-0 = assay: Antiproliferative activity against human 786-0 cells; format: functional; details: read-out: LC50 (the source's name)
LOX IMVI = assay: Antiproliferative activity against human LOXIMVI cells; format: functional; details: read-out: LC50 (the source's name)
SK-MEL-5 = assay: Antiproliferative activity against human SK-MEL-5 cells; format: functional; details: read-out: LC50 (the source's name)
MDA-MB-468 = assay: Antiproliferative activity against human MDA-MB-468 cells; format: functional; details: read-out: LC50 (the source's name)
EKVX = assay: Antiproliferative activity against human EKVX cells; format: functional; details: read-out: LC50 (the source's name)
SNB-75 = assay: Antiproliferative activity against human SNB75 cells; format: functional; details: read-out: LC50 (the source's name)
PC-3 = assay: Antiproliferative activity against human PC3 cells; format: functional; details: read-out: LC50 (the source's name)
MOLT-4 = assay: Antiproliferative activity against human MOLT4 cells; format: functional; details: read-out: LC50 (the source's name)

COc1ccc([C@@H]2[C@@H](C(=O)c3ccsc3)C(=O)N2c2cc(OC)c(OC)c(OC)c2)cc1
IC50 (MCF7 [1]): 0.47 µM

COc1ccc([C@@H]2C(c3cccs3)C(=O)N2c2cc(OC)c(OC)c(OC)c2)cc1 (mixture of isomers)
CC50 (K562): > 100 µM | CC50 (SF-268): > 100 µM | CC50 (HOP-62): > 100 µM | CC50 (UO-31): > 100 µM | CC50 (SW-620): > 100 µM | CC50 (ACHN): > 100 µM | CC50 (IGROV-1): > 100 µM | CC50 [2]: > 100 µM | CC50 (OVCAR-8): > 100 µM | CC50 (NCI-H522): > 100 µM | CC50 (A498): > 100 µM | CC50 (HL-60(TB)): > 100 µM | CC50 (BT-549): > 100 µM | CC50 (CAKI-1): > 100 µM | CC50 (MDA-MB-435): > 100 µM | CC50 (RPMI-8226): > 100 µM | CC50 (TK-10): > 100 µM | CC50 (KM12): > 100 µM | CC50 (MDA-MB-231 [3]): > 100 µM | CC50 (HCT-15): > 100 µM | CC50 (Malme-3M): > 100 µM | CC50 (SF-539): > 100 µM | CC50 (COLO 205): > 100 µM | CC50 (HCC 2998): > 100 µM | CC50 (NCI-H226): > 100 µM | CC50 (SN12C): > 100 µM | CC50 (CCRF-CEM): > 100 µM | CC50 (OVCAR-4): > 100 µM | CC50 (SK-OV-3): > 100 µM | CC50 (T47D): > 100 µM | CC50 (OVCAR-5): > 100 µM | CC50 (UACC-62): > 100 µM | CC50 (NCI/ADR-RES): > 100 µM | CC50 (HCT-116): > 100 µM | CC50 (U-251): > 100 µM | CC50 (M14): > 100 µM | CC50 (SNB-19): > 100 µM | CC50 (HOP-92): > 100 µM | CC50 (UACC-257): > 100 µM | CC50 (RXF 393): > 100 µM | CC50 (NCI-H460): > 100 µM | CC50 (MCF7 [4]): > 100 µM | CC50 (DU-145): > 100 µM | IC50 (MDA-MB-231 [5]): 0.19 µM | IC50 (MCF7 [1]): 0.064 µM | CC50 (SK-MEL-28): > 100 µM | CC50 (NCI-H23): > 100 µM | CC50 (A549): > 100 µM | CC50 (SF-295): > 100 µM | CC50 (SK-MEL-2): > 100 µM | CC50 (786-0): > 100 µM | CC50 (LOX IMVI): > 100 µM | CC50 (SK-MEL-5): > 100 µM | CC50 (MDA-MB-468): > 100 µM | CC50 (EKVX): > 100 µM | CC50 (SNB-75): > 100 µM | CC50 (PC-3): > 100 µM | CC50 (MOLT-4): > 100 µM

COc1ccc([C@@H]2/C(=C/c3cccs3)C(=O)N2c2cc(OC)c(OC)c(OC)c2)cc1
IC50 (MCF7 [1]): 4.05 µM

COc1ccc([C@@H]2[C@@H](C(O)c3cccs3)C(=O)N2c2cc(OC)c(OC)c(OC)c2)cc1 (stereo not given in full)
IC50 (MCF7 [1]): 1.2 µM

COc1ccc([C@@H]2C(c3ccoc3)C(=O)N2c2cc(OC)c(OC)c(OC)c2)cc1 (mixture of isomers)
IC50 (MCF7 [1]): 0.15 µM

COc1ccc([C@@H]2C(c3ccc(C)s3)C(=O)N2c2cc(OC)c(OC)c(OC)c2)cc1 (mixture of isomers)
IC50 (MCF7 [1]): 0.25 µM

COc1cc(N2C(=O)[C@H](c3cccs3)[C@H]2c2cccs2)cc(OC)c1OC (mixture of isomers)
IC50 (MCF7 [1]): 0.91 µM

COc1cc(N2C(=O)[C@H](c3cccs3)[C@H]2c2cccc3ccccc23)cc(OC)c1OC (racemic)
IC50 (MCF7 [1]): 0.62 µM

COc1ccc([C@@H]2C(c3ccsc3)C(=O)N2c2cc(OC)c(OC)c(OC)c2)cc1 (mixture of isomers)
IC50 (MCF7 [1]): 0.06 µM

COc1ccc([C@@H]2C(c3cccc4ccccc34)C(=O)N2c2cc(OC)c(OC)c(OC)c2)cc1 (mixture of isomers)
IC50 (MCF7 [1]): 11.3 µM

COc1ccc([C@@H]2[C@@H](C(O)c3ccoc3)C(=O)N2c2cc(OC)c(OC)c(OC)c2)cc1 (stereo not given in full)
IC50 (MCF7 [1]): 1.1 µM

COc1cc(N2C(=O)[C@H](c3cccs3)[C@H]2c2ccc3ccccc3c2)cc(OC)c1OC (mixture of isomers)
IC50 (MCF7 [1]): 0.12 µM

COc1ccc([C@@H]2C(c3cccs3)C(=O)N2c2cc(OC)c(OC)c(OC)c2)cc1[N+](=O)[O-] (mixture of isomers)
IC50 (MCF7 [1]): 0.37 µM
